Source: ChEMBL document CHEMBL1208712, “Synthesis and anti-HCV activity of 3',4'-oxetane nucleosides” (Bioorg Med Chem Lett, 2010)

What was measured:
Hepatitis C virus = assay: Antiviral activity against HCV 1a infected in human HB-1 cells assessed as inhibition of viral RNA replication after 24 hrs; assay type: functional, organism-based, Hepacivirus hominis; settings: subtype 1a, HB1, 24 h
[1] = Cytotoxicity against human HuH7 cells by MTS assay; assay type: cell-based, Huh-7
Method in brief: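 Tested at concentrations up to 50.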

[2] = Inhibition of HCV NS5B polymerase after 30 mins; design: species or system Hepacivirus hominis

SMILES: Nc1ccn([C@@H]2O[C@@]3(CO)CO[C@H]3C2(F)F)c(=O)n1
- EC90 (Hepatitis C virus): > 50 µM
- CC50 [1]: > 50 µM

SMILES: Nc1ccn([C@@H]2O[C@H](CO)[C@@H](O)[C@H]2F)c(=O)n1
- EC90 (Hepatitis C virus): 5.21 µM
- CC50 [1]: > 50 µM

SMILES: Nc1ccn([C@@H]2O[C@@]3(CO)CO[C@H]3[C@H]2F)c(=O)n1
- EC90 (Hepatitis C virus): > 50 µM
- CC50 [1]: > 50 µM

SMILES: C[C@@]1(F)[C@H](O)[C@@H](COP(=O)(O)OP(=O)(O)OP(=O)(O)O)O[C@H]1n1ccc(N)nc1=O [PSI-6130-TP]
- IC50 [2]: 5.37 µM
- Ki [2]: 59 nM

SMILES: Nc1ccn([C@@H]2O[C@@]3(CO)CO[C@H]3[C@@H]2F)c(=O)n1
- EC90 (Hepatitis C virus): > 50 µM
- CC50 [1]: > 50 µM

SMILES: Nc1ncnc2c1ncn2[C@@H]1O[C@@]2(CO)CO[C@H]2[C@H]1F
- EC90 (Hepatitis C virus): > 50 µM
- CC50 [1]: > 50 µM

SMILES: Nc1ccn([C@@H]2O[C@H](CO)[C@@H](O)C2(F)F)c(=O)n1 [GEMCITABINE]
- EC90 (Hepatitis C virus): < 1 µM
- CC50 [1]: < 0.1 µM

SMILES: Nc1ccn([C@@H]2O[C@@]3(COP(=O)(O)OP(=O)(O)OP(=O)(O)O)CO[C@H]3[C@H]2F)c(=O)n1
- IC50 [2]: 31 µM

SMILES: C[C@@]1(F)[C@H](O)[C@@H](CO)O[C@H]1n1ccc(N)nc1=O
- EC90 (Hepatitis C virus; read-out: EC90): 4.6 µM
- CC50 [1]: > 50 µM

SMILES: C[C@@]1(F)[C@@H]2OC[C@]2(CO)O[C@H]1n1ccc(N)nc1=O
- EC90 (Hepatitis C virus): > 50 µM
- CC50 [1]: > 50 µM

SMILES: Nc1ccn([C@@H]2O[C@@]3(COP(=O)(O)OP(=O)(O)OP(=O)(O)O)CO[C@H]3C2(F)F)c(=O)n1
- IC50 [2]: 32.8 µM

SMILES: CO[C@H]1[C@H](n2ccc(N)nc2=O)O[C@@]2(CO)CO[C@@H]12
- EC90 (Hepatitis C virus): > 50 µM
- CC50 [1]: > 50 µM

SMILES: Nc1ccn([C@@H]2O[C@H](CO)[C@@H](O)[C@@H]2F)c(=O)n1
- EC90 (Hepatitis C virus): > 50 µM
- CC50 [1]: > 50 µM

SMILES: Nc1ccn([C@@H]2O[C@@]3(COP(=O)(O)OP(=O)(O)OP(=O)(O)O)CO[C@H]3[C@@H]2F)c(=O)n1
- IC50 [2]: 78.9 µM
